High-throughput results (PubChem BioAssay)
TRPC6 act – activates the mouse TRPC6 cation channel. Q61143. HEK293-TRPC6 membrane potential dye fluorescence; hits give high values. B-score at 10 µM. 310,000 tested, 0.13% active. AID 2550;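 active means B-score of the integrated fluorescence ratio above library mean plus 3 SD, and starting fluorescence ratio within library mean plus 5 SD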;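 further: higher score means more depolarization so channel activation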
TRPC6 inh – mouse TRPC6 channel inhibition | Q61143 | HEK293-TRPC6, membrane potential dye, ACh-evoked depolarization; hits give low values | B-score at 10 µM | 310,000 tested, 1.1% active;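 active means B-score under library mean minus 3 SD, initial fluorescence not abnormally high, positive integrated signal ratio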;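 further: B-score derived from integrated fluorescence ratio over the kinetic read; more negative B-score means stronger inhibition of depolarization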
TRPC4 inh – TRPC4 (mouse) channel inhibition; 300,000 tested, 0.39% active; B-score at 10 µM; HEK293 TRPC4beta/mu-opioid, DAMGO-evoked Fluo4 calcium flux; hits give low values; Q9QUQ5; AID 2247;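 active means B-score over 3 SD under the library average, no early fluorescence shift, positive overall ratio signal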
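Material: HEK293 cells with stable TRPC4beta plus mu-opioid receptor expression; probe or stimulus: DAMGO in two steps, submaximal then maximal; technique: Fluo4 calcium fluorescence by kinetic imaging, 5 s 1 Hz baseline; measure: integrated fluorescence ratio relative to baseline, converted to per-well B score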
TRPC4 PAM – allosterically enhances the mouse TRPC4 cation channel | 310,000 tested, 0.42% active | HEK293 TRPC4beta/mu-opioid, DAMGO EC20, Fluo-4 Ca2+ flux; hits give high values | Q9QUQ5 | B-score at 10 µM;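 active means B-score of calcium response area above 5 SD of library B-scores, with initial fluorescence ratio within 5 SD of library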;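 further: B-score of integrated fluorescence ratio over time as area under calcium response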
TRPC4 agonist – TRPC4 (mouse) channel activation; Q9QUQ5; HEK293 TRPC4beta/mu-opioid, Fluo4 calcium fluorescence; hits give high values; B-score at 10 µM; 310,000 tested, 0.49% active; AID 2237;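 active means B-score above 5 SD of library B-scores, and initial fluorescence ratio not above library mean plus 5 SD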;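 further: positive B-score marks a calcium rise read as TRPC4 activation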
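Technique: kinetic Fluo4 calcium fluorescence; Test system: TRPC4beta and mu-opioid receptor HEK293 stable cells; Measure: B-scored integrated calcium fluorescence ratio; Benchmarks: low control buffer alone, high control maximal DAMGO; Schedule: 45 min room-temperature Fluo4 loading, 110 s read.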
TRPC4 sel inh 2 – mouse TRPC4 off-target activity of TRPC6 inhibitors, second screen | shares compounds with TRPC6 inh | HEK293 TRPC4/MOR, membrane potential dye fluorescence; channel activated by saturating DAMGO dose | inhibition, % at 10 µM | 920 tested, 42% active | AID 2776;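 active means compounds whose fluorescence signal differed from control wells by over 3 SD, either direction, in both duplicate plates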
TRPC4 spec – selectivity of TRPC6 inhibitors: effect on mouse TRPC4; HEK293 TRPC4/mu-opioid, membrane potential fluorescence; AID 2777; activity change, negative = inhibition, % at 10 µM; shares compounds with TRPC6 inh; 920 tested, 61% active;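 active means rise or fall in signal beyond 3 SD of buffer-only wells in both replicate plates, either sign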;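 further: integrated kinetic ratio of fluorescence range over baseline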
HEK293 MPD ctr 2-1 – second check of TRPC6 inhibitor effects in parental HEK293 cells | parental HEK293 membrane potential dye fluorescence; maximal acetylcholine challenge after compound addition | AID 2779 | 920 tested, 31% active | signal change vs control, % at 10 µM | shares compounds with TRPC6 inh;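 active means membrane potential signal moving either way by over 3 SD of the maximum-effect control, in both duplicate plates, meaning non-specific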
HEK293 MPD ctr-1 – parental HEK293 nonspecific activity of TRPC6 inhibitors | membrane potential signal change, % at 10 µM | shares compounds with TRPC6 inh | 920 tested, 60% active | parental HEK293 membrane potential dye fluorescence;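 active means membrane potential signal shifting up or down by more than 3 SD of buffer-only wells, on both duplicate plates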
HEK293 MPD ctr-2 – counter-screen for TRPC6 modulators: effect in parental HEK293 cells | shares compounds with TRPC6 inh | 2,400 tested, 51% active | membrane potential signal change, % at 10 µM | AID 488924 | membrane potential dye fluorescence;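 active means membrane potential signal moves up or down beyond 5 SD from buffer-only wells, on both duplicate plates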
HEK293 MPD ctr 2-2 – parental HEK293 nonspecific activity of TRPC6 modulators, second screen; shares compounds with TRPC6 inh; 2,400 tested, 14% active; membrane potential dye fluorescence; after compound, maximal acetylcholine stimulation; inhibition, % at 10 µM;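 active means membrane potential signal drops by more than 5 SD from the mean control signal, in both duplicate plates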;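 further: plate controls were acetylcholine ECmax control wells for no effect and buffer only wells for full effect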
TRPC4 ctr mod – mouse TRPC4 off-target activity of TRPC6 modulators. shares compounds with TRPC6 inh. HEK293 TRPC4/mu-opioid, membrane potential fluorescence. percent change from control (negative = decrease, positive = increase), % at 10 µM. 2,400 tested, 69% active. AID 488927;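 active means membrane potential signal moved up or down beyond 5 SD of buffer control wells, in both duplicate plates, actives on both sides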;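 further: plate controls were assay buffer wells for no effect and DAMGO maximal-effect wells for full effect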
TRPC4/MOR inh 2 – mouse TRPC4 off-target activity of TRPC6 modulators, second screen | shares compounds with TRPC6 inh | AID 488928 | 2,400 tested, 55% active | inhibition, % at 10 µM | HEK293 TRPC4/mu-opioid, membrane potential dye fluorescence; stimulated with maximal-effect DAMGO;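 active means drop in membrane potential signal beyond 5 SD of the control wells in both duplicate plates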;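 further: TRPC4 counter screen for TRPC6 hits run under conditions tuned for TRPC6 not TRPC4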
TRPC6 inh conf – mouse TRPC6 inhibitor confirmation. inhibition, % at 10 µM. HEK293-TRPC6, membrane potential dye, ACh-evoked depolarization. shares compounds with TRPC6 inh. 3,300 tested, 43% active;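 active means fluorescence ratio falls more than 5 SD below the full-stimulation control mean, in both duplicate runs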;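 further: integrated fluorescence ratio of peak minus minimum over baseline after agonist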
TRPC6 act conf – confirmation of mouse TRPC6 activators; HEK293-TRPC6 membrane potential dye fluorescence, FDSS; 2,800 tested, 11% active; activation, % at 10 µM; AID 488961; shares compounds with TRPC6 inh;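 active means ratio signal rise beyond 5 SD above unstimulated control wells' mean, seen in both duplicate runs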;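 further: plate controls were buffer EC0 wells for no effect and acetylcholine ECmax response for full effect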
Numbers without * were called inactive; i = inactive; · = no result shown. Most compounds without a hit are left out; they make up all but 2.3% or so of the library.

SMILES | TRPC6 act | TRPC6 inh | TRPC4 inh | TRPC4 PAM | TRPC4 agonist | TRPC6 inh conf | TRPC6 act conf | others
Cc1cccc(C(=O)NCC(=O)NCC2COc3ccccc3O2)c1 (centres undefined) | i | i | i | i | i | · | ·
CN(C)S(=O)(=O)c1cccc(C(=O)NCC(=O)NC2CCN(Cc3ccccc3)CC2)c1 | i | i | i | i | i | · | ·
CC1=CC(C)(C)N(C(=O)CCl)c2cc(C)ccc21 | i | i | i | i | i | · | ·
CCc1ccc(S(=O)(=O)Nc2cccc(-c3ccc4nnc(C)n4n3)c2)s1 | i | i | i | i | i | · | ·
CC(C)c1cc(C(C)C)c(S(=O)(=O)N2c3ccccc3[C@@]3(Br)C[C@H]4C(=O)N[C@@H](Cc5ccccc5)C(=O)N4[C@@H]23)c(C(C)C)c1 | i | i | i | i | i | · | ·
CN1CCN(c2nc3c(c(=O)[nH]c(=O)n3C)n2CCCSc2ncccn2)CC1 | i | -5.9* | i | i | i | i | i | HEK293 MPD ctr-2=-166.0%*;HEK293 MPD ctr 2-2=i;TRPC4 ctr mod=-30.0%*;TRPC4/MOR inh 2=i
CCn1c(=NC(=O)CSC(C)=O)sc2cc(OC)ccc21 | 16.6* | i | i | i | i | · | 152.5%* | HEK293 MPD ctr-2=i;HEK293 MPD ctr 2-2=i;TRPC4 ctr mod=9.0%*;TRPC4/MOR inh 2=i
Cc1onc(-c2c(F)cccc2Cl)c1C(=O)Nc1c(C)n(C)n(-c2ccccc2)c1=O | i | i | i | i | i | · | ·
O=C(NCCN1CCOCC1)c1sc2ccccc2c1Cl | i | i | i | i | i | · | ·
Cc1ccn2c(Nc3ccccc3C)c(-c3cccnc3)nc2c1 | i | -5.7* | i | i | i | 46.5%* | i | HEK293 MPD ctr-2=-166.0%*;HEK293 MPD ctr 2-2=i;TRPC4 ctr mod=-32.5%*;TRPC4/MOR inh 2=77.0%*
COc1ccc(-c2cn3cccc(C)c3n2)cc1F | i | -8.01* | i | i | i | i | i | TRPC4 sel inh 2=i;TRPC4 spec=i;HEK293 MPD ctr 2-1=4.5%*;HEK293 MPD ctr-1=-198.5%*
O=Nc1c(O)n(Cc2ccccc2)c2ccccc12 | i | i | i | i | i | · | ·
CN(C)S(=O)(=O)c1ccc(C(=O)Nc2nnc(-c3cccs3)o2)cc1 | i | i | i | i | i | · | ·
c1csc(-c2nn3c(C4COc5ccccc5O4)nnc3s2)c1 (centres undefined) | i | -12.2* | i | i | i | i | i | HEK293 MPD ctr-2=i;HEK293 MPD ctr 2-2=i;TRPC4 ctr mod=i;TRPC4/MOR inh 2=i
Cc1cc(C)n2c(nc3ccccc32)c1C(=O)NN | i | i | i | i | i | · | ·
Cc1c(C)n(CCCN(C)C)c2ncnc(Nc3ccc(F)cc3)c12 | i | -6.32* | i | i | i | 40.0%* | i | HEK293 MPD ctr-2=-144.0%*;HEK293 MPD ctr 2-2=i;TRPC4 ctr mod=-30.0%*;TRPC4/MOR inh 2=37.5%*
CCOC(=O)N1CCC(NC2CCCCCCC2)CC1 | i | -8.48* | i | i | i | i | · | TRPC4 sel inh 2=i;TRPC4 spec=i;HEK293 MPD ctr 2-1=i;HEK293 MPD ctr-1=3.0%*
Cc1ccccc1OCCC(=O)Nc1ccccc1C(=O)NC1CC1 | i | i | i | i | i | · | ·
CCCCCn1c2c(c(=N)c3ccccc31)CCC2 | i | -8.1* | -8* | i | i | 70.6%* | i | TRPC4 sel inh 2=56.0%*;TRPC4 spec=-25.6%*;HEK293 MPD ctr 2-1=19.5%*;HEK293 MPD ctr-1=-388.5%*
Cc1ccc(N2C(=O)CSC2c2cccnc2)cc1F (centres undefined) | i | -6.74* | i | i | i | i | i | TRPC4 sel inh 2=i;TRPC4 spec=i;HEK293 MPD ctr 2-1=i;HEK293 MPD ctr-1=i
CCn1c(SC)nnc1C1CCN(CC(=O)Nc2ccccc2N2CCOCC2)CC1 | i | -5.38* | i | i | i | i | i | HEK293 MPD ctr-2=i;HEK293 MPD ctr 2-2=i;TRPC4 ctr mod=i;TRPC4/MOR inh 2=i
NC1C2CN(c3nc4c(cc3F)c(=O)c(C(=O)O)cn4-c3ccc(F)cc3F)CC12 (centres undefined) | i | -5.61* | i | i | i | i | i | HEK293 MPD ctr-2=-273.5%*;HEK293 MPD ctr 2-2=i;TRPC4 ctr mod=-46.5%*;TRPC4/MOR inh 2=i
c1ccc(Nc2nc(N3CCOCC3)nc(N3CCOCC3)n2)cc1 | i | i | i | i | i | · | ·
CCN(CC)C(=O)c1sc2nc(-c3ccncc3)[nH]c(=O)c2c1C | i | i | i | i | i | · | ·
O=C(NCc1ccc2c(c1)OCO2)C(=O)NCC1OCCCN1S(=O)(=O)c1ccc(F)cc1 (centres undefined) | i | i | i | i | i | · | ·
Cc1ccccc1OCC(=O)Nc1ccccc1NC(=O)c1ccco1 | i | i | i | i | i | · | ·
Cc1oc(-c2ccc(Cl)cc2)nc1CN1CCC(C(=O)NCc2ccco2)CC1 | 12.5* | i | -6* | i | i | · | 121.5%* | HEK293 MPD ctr-2=i;HEK293 MPD ctr 2-2=i;TRPC4 ctr mod=8.0%*;TRPC4/MOR inh 2=72.0%*
Cc1ccc(NC(=O)C2C3C=CC4(O3)C2C(=O)N(CCCN2CCCC2)C4C(=O)NC2CCCCC2)cc1Cl (centres undefined) | i | i | i | i | i | · | ·
O=C1CCN(Cc2ccc(Br)cc2)CCN1[C@H](CO)Cc1ccccc1 | i | i | · | i | i | · | ·
